Data taken from ChEMBL document CHEMBL1124780, “Phenyl selenones: alkyl transfer by selenium-carbon bond cleavage” (J Med Chem, 1990).

Experiments:
[1] = Half-life after NBP alkylation; format: ADME
In short: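 NBP alkylation at 37 °C in aqueous acetone (52.2:47.8, v/v) with 40.6 mM NBP (pseudo-first-order excess), 17.4 mM Tris-HCl pH 7.4, and 0.087 or 0.174 mM alkylating agent. First-order rate constants were taken from plots of log(percent remaining alkylating species) vs time. Adduct was read at 560 nm after triethylamine alkalization.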

[2] = Pseudo first order rate constant of NBP alkylation was determined at 37 degree Centigrade; format: ADME
In short: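 Alkylating agent (0.087 or 0.174 mM) reacted at 37 °C with 4-(4-nitrobenzyl)pyridine (40.6 mM, pseudo-first-order excess). Medium was aqueous acetone (52.2:47.8 v/v) with 17.4 mM Tris-HCl, pH 7.4. k' was taken from plots of log(% remaining alkylating species) vs time.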

L1210 = experiment: In vitro growth inhibition against L1210 murine leukemia cells; format: functional, cell-based; conditions: Mus musculus
In short: (§1)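 Cells were exposed to drug in vitro for 48 h (L1210 murine leukemia; CCRF-CEM human lymphoblast). The value is the drug concentration giving 50% growth inhibition.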

CCRF-CEM [3] = experiment: In vitro growth inhibition against CCRF-CEM human lymphoblast cells; format: functional, cell-based; in short: as §1
IGROV-1 = experiment: In vitro cytotoxicity was determined against IGROVI human ovarian cell line using NCI screen; format: functional, cell-based
SNB-78 = experiment: In vitro cytotoxicity was determined against SNB78 human CNS tumor cell line using NCI screen; format: functional, cell-based
UACC-257 = experiment: In vitro cytotoxicity was determined against UACC-257 human melanoma cell line using NCI screen; format: functional, cell-based
UACC-62 = experiment: In vitro cytotoxicity was determined against UACC-62 human melanoma cell line using NCI screen; format: functional, cell-based
CCRF-SB = experiment: In vitro cytotoxicity was determined against CCRF-SB human leukemia cell line using NCI screen; format: functional, cell-based
SNB-19 = experiment: In vitro cytotoxicity was determined against SNB19 human CNS tumor cell line using NCI screen; format: functional, cell-based
COLO 320 [4] = experiment: In vitro cytotoxicity was determined against COLO 320 DM human colon tumor cell line using NCI screen; format: functional, cell-based
LOX IMVI = experiment: In vitro cytotoxicity was determined against LOX human melanoma cell line using NCI screen; format: functional, cell-based
SK-MEL-2 = experiment: In vitro cytotoxicity was determined against SK-MEL-2 human melanoma cell line using NCI screen; format: functional, cell-based
SF-295 = experiment: In vitro cytotoxicity was determined against SF-295, U251, SNB19 human CNS tumor cell line using NCI screen; format: functional, cell-based
Homo sapiens [5] = organism: Homo sapiens; experiment: In vitro cytotoxicity was determined against SKLU human non-small cell lung carcinoma cell line using BACTEC screen; format: functional
COLO 320 [6] = experiment: In vitro cytotoxicity was determined against COLO 320 human colon tumor cell line using BACTEC screen; format: functional, cell-based
SK-MEL-5 = experiment: In vitro cytotoxicity was determined against SK-MEL-5 human melanoma cell line using NCI screen; format: functional, cell-based
U-251 = experiment: In vitro cytotoxicity was determined against U251 human CNS tumor cell line using NCI screen; format: functional, cell-based
HCC 2998 = experiment: In vitro cytotoxicity was determined against HCC 2998 human colon tumor cell line using NCI screen; format: functional, cell-based
HCT-15 = experiment: In vitro cytotoxicity was determined against HCT-15 human colon tumor cell line using NCI screen; format: functional, cell-based
NCI-H460 = experiment: In vitro cytotoxicity was determined against H460 human non-small cell lung carcinoma cell line using NCI screen; format: functional, cell-based
NCI-H23 = experiment: In vitro cytotoxicity was determined against H23 human non-small cell lung carcinoma cell line using NCI screen; format: functional, cell-based
HOP-62 = experiment: In vitro cytotoxicity was determined against HOP-62 human non-small cell lung carcinoma cell line using NCI screen; format: functional, cell-based
UO-31 = experiment: In vitro cytotoxicity was determined against UO-31 human renal tumor cell line using NCI screen; format: functional, cell-based
OM-1 = experiment: In vitro cytotoxicity was determined against OM-1 human colon tumor cell line using BACTEC screen; format: functional, cell-based
COLO 205 = experiment: In vitro cytotoxicity was determined against COLO-205 human colon tumor cell line using NCI screen; format: functional, cell-based
MOLT-4 = experiment: In vitro cytotoxicity was determined against MOLT-4 human leukemia cell line using NCI screen; format: functional, cell-based
KM12 = experiment: In vitro cytotoxicity was determined against KM12 human colon tumor cell line using NCI screen; format: functional, cell-based
SK-MES-1 = experiment: In vitro cytotoxicity was determined against SKMES human non-small cell lung carcinoma cell line using BACTEC screen; format: functional, cell-based
Hs-578T = experiment: In vitro cytotoxicity was determined against Hs 578.T human breast tumor cell line using BACTEC screen; format: functional, cell-based
SK-OV-3 = experiment: In vitro cytotoxicity was determined against SKOV-3 human ovarian cell line using NCI screen; format: functional, cell-based
HOP-19 = experiment: In vitro cytotoxicity was determined against HOP-19 human non-small cell lung carcinoma cell line using NCI screen; format: functional, cell-based
HT-29 = experiment: In vitro cytotoxicity was determined against HT-29 human colon tumor cell line using BACTEC screen; format: functional, cell-based
SF-539 = experiment: In vitro cytotoxicity was determined against SF-539 human CNS tumor cell line using NCI screen; format: functional, cell-based
CCRF-CEM [7] = experiment: In vitro cytotoxicity was determined against CCRF-CEM human leukemia cell line using NCI screen; format: functional, cell-based
Homo sapiens [8] = organism: Homo sapiens; experiment: In vitro cytotoxicity was determined against CALU 3 human non-small cell lung carcinoma cell line using BACTEC screen; format: functional
M19-MEL = experiment: In vitro cytotoxicity was determined against M19-MEL human melanoma cell line using NCI screen; format: functional, cell-based
OVCAR-5 = experiment: In vitro cytotoxicity was determined against OVCAR5 human ovarian cell line using NCI screen; format: functional, cell-based
SF-268 = experiment: In vitro cytotoxicity was determined against SF-268 human CNS tumor cell line using NCI screen; format: functional, cell-based
HCT-116 = experiment: In vitro cytotoxicity was determined against COLO 320 DM,HCT-15, COLO-205, HCT116 HCC 2998, KM20L2, KM12 human colon tumor cell line using NCI screen; format: functional, cell-based
SN12C [9] = experiment: (§2) In vitro cytotoxicity was determined against SN12 KI human renal tumor cell line using NCI screen; format: functional, cell-based
SN12C [10] = experiment: as §2; format: functional, cell-based; remark: listed apart in the source
RPMI-8226 = experiment: In vitro cytotoxicity was determined against RPMI 8226 human leukemia cell line using NCI screen; format: functional, cell-based
Malme-3M = experiment: In vitro cytotoxicity was determined against MALME-3M human melanoma cell line using NCI screen; format: functional, cell-based
HOP-18 = experiment: In vitro cytotoxicity was determined against HOP-18 human non-small cell lung carcinoma cell line using NCI screen; format: functional, cell-based
KM-20L2 = experiment: In vitro cytotoxicity was determined against KM20L2 human colon tumor cell line using NCI screen; format: functional, cell-based
A2780 = experiment: In vitro cytotoxicity was determined against A2780 human ovarian cell line using NCI screen; format: functional, cell-based
K562 = experiment: In vitro cytotoxicity was determined against K-562 human leukemia cell line using NCI screen; format: functional, cell-based
MCF7 = experiment: In vitro cytotoxicity was determined against MCF-7M human breast tumor cell line using BACTEC screen; format: functional, cell-based
A498 = experiment: In vitro cytotoxicity was determined against A 498 human renal tumor cell line using NCI screen; format: functional, cell-based
TE-671 = experiment: In vitro cytotoxicity was determined against TE671 human CNS tumor cell line using NCI screen; format: functional, cell-based
SK-MEL-28 = experiment: In vitro cytotoxicity was determined against SK-MEL-28 human melanoma cell line using NCI screen; format: functional, cell-based

Question: Which half-life [1] does the source give for `ClCC[Se]c1ccccc1` here?
Answer: 0.031 h

Question: Which k' [2] does the source give for `CS(=O)(=O)OCCC[Se](=O)(=O)c1ccccc1` here?
Answer: 0.00121 min⁻¹

Question: And the IC50 (L1210)?
Answer: 1.2 µM

Question: What about the IC50 (CCRF-CEM [3]) of the same molecule?
Answer: 0.9 µM

Question: What about the half-life [1] of the same molecule?
Answer: 9.55 h

Question: Which half-life [1] does the source give for `ClCC[Se]CCCl` here?
Answer: 0.004 h

Question: What does the source list for `CS(=O)(=O)CS(=O)(=O)OCCCl`?
Answer: k' [2]: 0.00123 min⁻¹; IC50 (L1210): 3 µM; half-life [1]: 9.4 h

Question: For `CC[Se](=O)(=O)c1ccccc1`, which k' [2] is on record?
Answer: 0.00248 min⁻¹

Question: And the IC50 (L1210)?
Answer: 5 µM

Question: And the IC50 (CCRF-CEM [3])?
Answer: 10 µM

Question: And the half-life [1]?
Answer: 4.67 h

Question: For `O=S(=O)(CCCl)c1ccccc1`, which k' [2] is on record?
Answer: < 0.00012 min⁻¹

Question: And the IC50 (L1210)?
Answer: 2.3 µM

Question: And the IC50 (CCRF-CEM [3])?
Answer: 2.25 µM

Question: And the half-life [1]?
Answer: > 96 h

Question: With `O=C(O)CCCc1ccc(N(CCCl)CCCl)cc1` [CHLORAMBUCIL] as the molecule, how does the k' [2] read?
Answer: 0.00149 min⁻¹

Question: And the half-life [1]?
Answer: 7.75 h

Question: For `COc1ccc([Se](=O)(=O)CCCl)cc1`, which k' [2] is on record?
Answer: 0.00125 min⁻¹

Question: And the IC50 (L1210)?
Answer: 0.36 µM

Question: What about the IC50 (CCRF-CEM [3]) of the same molecule?
Answer: 0.14 µM

Question: What about the half-life [1] of the same molecule?
Answer: 9.25 h

Question: What does the source list for `O=[Se](=O)(CCCl)c1ccccc1`?
Answer: IC50 (IGROV-1): 7.8 µM; IC50 (SNB-78): 6 µM; IC50 (UACC-257): 3.7 µM; IC50 (UACC-62): 3.7 µM; IC50 (CCRF-SB): 0.45 µM; IC50 (SNB-19): 6 µM; IC50 (COLO 320 [4]): 2.3 µM; IC50 (LOX IMVI): 3.7 µM; IC50 (SK-MEL-2): 3.7 µM; k' [2]: 0.00138 min⁻¹; IC50 (SF-295): 6 µM; IC50 (Homo sapiens [5]): 0.06 µM; IC50 (COLO 320 [6]): 1.2 µM; IC50 (SK-MEL-5): 3.7 µM; IC50 (U-251): 6 µM; IC50 (HCC 2998): 2.3 µM; IC50 (HCT-15): 2.3 µM; IC50 (NCI-H460): 4.3 µM; IC50 (NCI-H23): 4.3 µM; IC50 (HOP-62): 4.3 µM; IC50 (UO-31): 4.6 µM; IC50 (OM-1): > 4 µM; IC50 (COLO 205): 2.3 µM; IC50 (MOLT-4): 0.45 µM; IC50 (KM12): 2.3 µM; IC50 (SK-MES-1): 0.15 µM; IC50 (Hs-578T): 0.9 µM; IC50 (SK-OV-3): 7.8 µM; IC50 (HOP-19): 4.3 µM; IC50 (HT-29): 1.9 µM; IC50 (SF-539): 6 µM; IC50 (L1210): 0.55 µM; IC50 (CCRF-CEM [7]): 0.45 µM; IC50 (Homo sapiens [8]): 2.2 µM; IC50 (M19-MEL): 3.7 µM; IC50 (OVCAR-5): 7.8 µM; IC50 (SF-268): 6 µM; IC50 (CCRF-CEM [3]): 0.15 µM; IC50 (HCT-116): 2.3 µM; IC50 (SN12C [9]): 4.6 µM; IC50 (SN12C [10]): 4.6 µM; IC50 (RPMI-8226): 0.45 µM; IC50 (Malme-3M): 3.7 µM; IC50 (HOP-18): 4.3 µM; IC50 (KM-20L2): 2.3 µM; IC50 (A2780): 7.8 µM; half-life [1]: 8.37 h; IC50 (K562): 0.45 µM; IC50 (MCF7): > 4 µM; IC50 (A498): 4.6 µM; IC50 (TE-671): 6 µM; IC50 (SK-MEL-28): 3.7 µM

Question: Which k' [2] does the source give for `O=[N+]([O-])c1ccc([Se](=O)(=O)CCCl)cc1` here?
Answer: 0.0104 min⁻¹

Question: And the IC50 (L1210)?
Answer: 0.9 µM

Question: What about the IC50 (CCRF-CEM [3]) of the same molecule?
Answer: 0.4 µM

Question: What about the half-life [1] of the same molecule?
Answer: 1.08 h

Question: Which IC50 (L1210) does the source give for `O=[Se](O)c1ccccc1` [BENZENE SELENOIC ACID] here?
Answer: 3 µM
